Active and inactive are the calls of the source. No cut-off for these calls is given here.

Results on 7 compounds are retold here after ChEMBL document CHEMBL3826891, “Cupriphilic compounds to aid in proteasome inhibition” (Bioorg Med Chem Lett, 2016).

In assay [1] the target is T1, Proteasome Macropain subunit MB1 (Homo sapiens) (UniProt P28074).
T1 sequence (whole entry): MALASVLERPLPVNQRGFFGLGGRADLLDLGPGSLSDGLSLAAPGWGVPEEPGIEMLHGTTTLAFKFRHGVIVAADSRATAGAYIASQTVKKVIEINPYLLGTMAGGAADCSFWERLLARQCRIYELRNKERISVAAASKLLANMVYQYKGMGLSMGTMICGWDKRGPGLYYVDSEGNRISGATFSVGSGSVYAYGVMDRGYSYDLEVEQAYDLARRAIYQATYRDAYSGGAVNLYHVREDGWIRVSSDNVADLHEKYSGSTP
Nature of the assay: Inhibition of chymotrypsin like activity of 20S proteasome (unknown origin) using suc-leu-leu-val-tyr-AMC as substrate at 10 uM after 40 mins in presence of iron by fluorescence assay. The essentials: (§1)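 To test metal selectivity, the chloride of nickel, calcium, iron or zinc replaced copper and was premixed with compound for 40 min with shaking in 50 mM Tris pH 7.6. 20S proteasome and suc-LLVY-AMC were then added and incubated 2 h at 37 °C. Cleavage was read by fluorescence at 340 nm excitation and 460 nm emission.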

Assay [2] has as its target T1, Proteasome Macropain subunit MB1 (Homo sapiens). Nature of the assay: Inhibition of chymotrypsin like activity of 20S proteasome (unknown origin) using suc-leu-leu-val-tyr-AMC as substrate at 10 uM after 40 mins in presence of 1 uM copper by fluorescence assay. In a few lines: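 Compound in DMSO, final DMSO below 2%, at 10 µM. Premixed with 1 µM copper chloride in 50 mM Tris pH 7.6 for 40 min with gentle shaking to allow chelation. 20S proteasome and suc-Leu-Leu-Val-Tyr-AMC were then added and incubated 2 h at 37 °C. Substrate cleavage rate was read as fluorescence at 340 nm excitation and 460 nm emission.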

The target is the same in assay [3]. Nature of the assay: Inhibition of chymotrypsin like activity of 20S proteasome (unknown origin) using suc-leu-leu-val-tyr-AMC as substrate at 10 uM after 40 mins in presence of calcium by fluorescence assay. In a few lines: as §1
For assay [4] the target is unchanged. Kind of assay: Inhibition of chymotrypsin like activity of 20S proteasome (unknown origin) using suc-leu-leu-val-tyr-AMC as substrate at 10 uM after 40 mins in presence of nickel by fluorescence assay. In a few lines: as §1
The target is the same in assay [5]. Kind of assay: Inhibition of chymotrypsin like activity of 20S proteasome (unknown origin) using suc-leu-leu-val-tyr-AMC as substrate at 10 uM after 40 mins in presence of copper by fluorescence assay.
For assay [6], the target named is T2, Proteasome Macropain subunit MB1 (Homo sapiens, UniProt P28074).
T2 sequence (P28074 whole entry): T1 sequence (whole entry)
Kind of assay: Inhibition of chymotrypsin like activity of 20S proteasome (unknown origin) using suc-leu-leu-val-tyr-AMC as substrate after 40 mins in presence of 100 nM copper by fluorescence assay. The essentials: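 Dose-response format in which compound concentration was varied with copper chloride fixed at 100 nM. Compound and copper were pre-equilibrated 40 min with gentle shaking in 50 mM Tris pH 7.6, final DMSO below 2%. 20S proteasome and suc-LLVY-AMC were added and run 2 h at 37 °C. AMC fluorescence was read at 340/460 nm, and IC50 was taken from the curve.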

The term inhibition denotes how much of the control response was suppressed. Take `NC(=O)SCC(=O)Nc1ccccc1C(=O)O`: the inhibition result in assay [1], in assay [3], in assay [4] and in assay [5] was “Active” throughout. The inhibition in assay [2] was above 80%.
For `O=C(O)c1ccc(O)c(O)c1`, the inhibition result in assay [1], in assay [3], in assay [4] and in assay [5] was “Active” each time. The inhibition in assay [2] is above 80%.
In the case of `CCN(CC)C(=S)SSC(=S)N(CC)CC`, the inhibition result in assay [1], in assay [3], in assay [4] and in assay [5] was “Active” in each case. The inhibition in assay [2] came out at 92%.
In the case of `O=c1oc2c(cc1O)oc(=O)c1cc(O)c(O)c(O)c12`, the inhibition entry in assay [1], in assay [3], in assay [4] and in assay [5] was “Active” each time. In addition, the inhibition in assay [2] is above 80%.
Turning to `OCc1cc(O)c(CO)nn1`, the inhibition entry in assay [1], in assay [3], in assay [4] and in assay [5] was “Active” in each case. For the same compound, in assay [2], the inhibition was above 80%.
What is called IC50 is the concentration needed to halve the response being measured. Consider `O=C1COc2c1ccc(O)c2O`, for which, in assay [6], the IC50 is 3 µM. Besides, the inhibition entry in assay [1], in assay [3], in assay [4] and in assay [5] was “Active” each time. Also, the inhibition in assay [2] was above 80%.
On to `O=C1c2c(O)cc(O)cc2OCC1c1ccc(O)cc1` (stereo unspecified), for which the inhibition entry in assay [1], in assay [3], in assay [4] and in assay [5] was “Active” in each case. The inhibition in assay [2] was above 80%.
